Source: ChEMBL document CHEMBL1152483, “To determine the cytotoxicity of chlorambucil and one of its nitro-derivatives, conjugated to prasterone and pregnenolone, towards eight human cancer cell-lines” (Eur J Med Chem, 2009)
Activity calls are given as the source filed them. The rule behind the calls is not given here.

Experiments:
[1] = Chemical stability assessed as rate of hydrolysis after 24 hrs by HPLC analysis in presence of pig liver esterase; format: physicochemical; settings: read-out: Activity
Outline: (§1)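 Porcine liver esterase is preincubated about 15 min at 37 °C in phosphate buffer pH 7.4, then ester is added. Aliquots are taken at set times, quenched with an equal volume of acetonitrile, vortexed and spun 10 min at 11,600 g. Samples are run on RP-HPLC (C18, 2% acetic acid/acetonitrile pH 5.2, 1.2 ml/min, 254 nm). The zero reaction is ester in buffer alone for 15 min.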

WiDr [2] = assay: Cytotoxicity against human WiDr cells after 5 days by MTT assay; format: functional, cell-based; settings: 120 h
Outline: (§2)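 Cells are grown in RPMI with 2 mM L-glutamine and 10% FBS and seeded at 400–1000 per well. They get doubling dilutions of drug, each dose in triplicate, for five days at 37 °C, 5% CO2, humidified. MTT at 3 mg/ml is added for 3 h, and formazan is dissolved in DMSO and read at 540 nm minus 620 nm. % growth inhibition is taken against control wells and IC50 calculated.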

[3] = Cytotoxicity against human OVCA3 cells after 5 days by MTT assay; format: functional, cell-based; settings: OVCA3, 120 h; outline: as §2
MDA-MB-468 [4] = assay: Cytotoxicity against human MDA-MB-468 cells […] after 5 days by MTT assay; format: functional, cell-based; settings: MDA-MB-468, 120 h; outline: as §2
[5] = Metabolic stability in human plasma assessed as rate of hydrolysis after 24 hrs; format: ADME, cell-free; settings: read-out: Activity
Outline: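 Ester stock is made in absolute ethanol and added to freshly prepared human plasma with PBS, then incubated at 37 °C. Samples are mixed with an equal volume of mobile phase, spun 20 min at 11,600 g, and the supernatant is diluted in mobile phase for RP-HPLC.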

[6] = Chemical stability assessed as rate of hydrolysis after 2 hrs by HPLC analysis in presence of pig liver esterase; format: physicochemical; settings: read-out: Activity; outline: as §1
[7] = Alkylating activity in 0.2 M acetate buffer of pH 5.6 at 0.1 to 1 mM after 4 hrs by spectrophotometry relative to chlorambucil; format: physicochemical; settings: pH 5.6, 4 h, 1000 µM
Outline: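 Each compound at 0.1–1.0 mM in 50% (v/v) acetone/ethanol is added to 0.2 M acetate buffer pH 5.6 with 5% (w/v) p-nitrobenzyl pyridine in acetone and incubated 4 h at 37 °C. Colour is then developed with 25% (v/v) 3-amino-1-propanol in tert-butanol and absorbance read at 560 nm.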

Daoy [8] = assay: Cytotoxicity against human DaOY cells after 5 days by MTT assay; format: functional, cell-based; settings: 120 h; outline: as §2
A-375 [9] = assay: Cytotoxicity against human A375 cells after 5 days by MTT assay; format: functional, cell-based; settings: A-375, 120 h; outline: as §2
[10] = Chemical stability in phosphate buffer saline at pH 7.4 assessed as compound degradation by HPLC analysis; format: physicochemical; settings: read-out: Activity
Outline: (§3)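 Esters are stored in phosphate buffered saline at 37 °C. Stability is followed over forty-five days by RP-HPLC (C18, acetic acid/acetonitrile pH 5.2, 1.2 ml/min, UV 254 nm), supported by infrared spectroscopy.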

NCI-H460 [11] = assay: Cytotoxicity against human H460 cells after 5 days by MTT assay; format: functional, cell-based; settings: NCI-H460, 120 h; outline: as §2
MCF7 [12] = assay: Cytotoxicity against human MCF7 cells expressing estrogen and progesterone receptor after 5 days by MTT assay; format: functional, cell-based; settings: MCF7, 120 h; outline: as §2
[13] = Partition coefficient, log P after 1 hr by UV spectroscopy; format: physicochemical; settings: octanol/water
Outline: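 Compound is shaken in n-octanol/water for 1 h at 20 °C, then spun 10 min at 3600 g and the phases separated. Original and shaken solutions are diluted to 0.8 mg% and compared by UV spectroscopy at 200–400 nm. Log P is calculated by the Leo method.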

MDA-MB-468 [14] = assay: Cytotoxicity against human MDA-MB-468 cells transfected with NAD(P)H: quinone oxidoreductase NQO1 after 5 days by MTT assay; format: functional, cell-based; settings: MDA-MB-468, 120 h; outline: as §2
MDA-MB-468 [15] = assay: Ratio of IC50 for […] human MDA-MB-468 cells transfected with NAD(P)H: quinone oxidoreductase NQO1 to IC50 for human MDA-MB-468 cells […]; format: functional
[16] = Metabolic stability in rat liver assessed as half life; format: ADME, tissue-based
[17] = Metabolic stability in rat blood assessed as half life; format: ADME, tissue-based
A-375 [18] = assay: Cytotoxicity against human A375 cells at < 100 uM after 5 days by MTT assay; format: functional, cell-based; outline: as §2
OVCA3 = assay: Cytotoxicity against human OVCA3 cells at < 100 uM after 5 days by MTT assay; format: functional, cell-based; outline: as §2
MCF7 [19] = assay: Cytotoxicity against human MCF7 cells expressing estrogen and progesterone receptor at < 100 uM after 5 days by MTT assay; format: functional, cell-based; outline: as §2
WiDr [20] = assay: Cytotoxicity against human WiDr cells at < 100 uM after 5 days by MTT assay; format: functional, cell-based; outline: as §2
MDA-MB-468 [21] = assay: Cytotoxicity against human MDA-MB-468 cells transfected with NAD(P)H: quinone oxidoreductase NQO1 at < 100 uM after 5 days by MTT assay; format: functional, cell-based; outline: as §2
NCI-H460 [22] = assay: Cytotoxicity against human H460 cells at < 100 uM after 5 days by MTT assay; format: functional, cell-based; outline: as §2
MDA-MB-468 [23] = assay: Cytotoxicity against human MDA-MB-468 cells […] at < 100 uM after 5 days by MTT assay; format: functional, cell-based; outline: as §2
Daoy [24] = assay: Cytotoxicity against human DaOY cells at < 100 uM after 5 days by MTT assay; format: functional, cell-based; outline: as §2
[25] = Chemical stability in phosphate buffer saline assessed as half life by HPLC analysis; format: physicochemical; outline: as §3

Structure (SMILES)	metabolised at 24 h [1]	IC50 (WiDr [2])	IC50 [3]	IC50 (MDA-MB-468 [4])	metabolised at 24 h [5]	metabolised at 2 h [6]	Activity [7]	IC50 (Daoy [8])	IC50 (A-375 [9])	IC50 (NCI-H460 [11])	IC50 (MCF7 [12])	logP at 1 h [13]	IC50 (MDA-MB-468 [14])	Ratio IC50 (MDA-MB-468 [15])	other results
CC(=O)[C@H]1CC[C@H]2[C@@H]3CC=C4C[C@@H](OC(=O)CCCc5ccc(N(CCCl)CCCl)c([N+](=O)[O-])c5)CC[C@]4(C)[C@H]3CC[C@]12C	83%	> 100 µM	> 100 µM	19.3 µM	37%	24%	4%	> 100 µM	> 100 µM	> 100 µM	68.3 µM	> 8	32.6 µM	2	degraded [10]: 48%
CC(C)(C)OC(=O)CCCc1ccc(N(CCCl)CCCl)cc1 [CHLORAMBUCIL TERTIARY BUTYL ESTER]															half-life [16]: 120 min; half-life [17]: 420 min
O=C(O)CCCc1ccc(N(CCCl)CCCl)c([N+](=O)[O-])c1		13 µM	15.6 µM	1.16 µM			38%	5.3 µM	9.46 µM	9.53 µM	23 µM	3.7	3.75 µM		
C[C@]12CC[C@H](OC(=O)CCCc3ccc(N(CCCl)CCCl)cc3)CC1=CC[C@@H]1[C@@H]2CC[C@]2(C)C(=O)CC[C@@H]12	83%	> 100 µM	82.5 µM	5.48 µM	51%	24%	70%	19.6 µM	61.4 µM	11.8 µM	72.5 µM	> 8	11.8 µM	1.5	
C[C@]12CC[C@H](OC(=O)CCCc3ccc(N(CCCl)CCCl)c([N+](=O)[O-])c3)CC1=CC[C@@H]1[C@@H]2CC[C@]2(C)C(=O)CC[C@@H]12	83%	> 100 µM	> 100 µM	7.25 µM	51%	24%	8%	> 100 µM	> 100 µM	> 100 µM	> 100 µM	> 8	10.6 µM	1.5	degraded [10]: 46%
C[C@]12CC[C@H](O)CC1=CC[C@@H]1[C@@H]2CC[C@]2(C)C(=O)CC[C@@H]12															Activity (A-375 [18]): inactive; Activity (OVCA3): inactive; Activity (MCF7 [19]): inactive; Activity (WiDr [20]): inactive; Activity (MDA-MB-468 [21]): inactive; Activity (NCI-H460 [22]): inactive; Activity (MDA-MB-468 [23]): inactive; Activity (Daoy [24]): inactive
O=C(O)CCCc1ccc(N(CCCl)CCCl)cc1 [CHLORAMBUCIL]		7.13 µM	8.92 µM	0.65 µM			> 100%	1.36 µM	2.58 µM	2.19 µM	4.5 µM	3.8	0.79 µM		half-life [25]: 60 min
CC(=O)[C@H]1CC[C@H]2[C@@H]3CC=C4C[C@@H](OC(=O)CCCc5ccc(N(CCCl)CCCl)cc5)CC[C@]4(C)[C@H]3CC[C@]12C	83%	86.3 µM	88.8 µM	10.3 µM	37%	24%	18%	41.9 µM	74.2 µM	36.2 µM	90 µM	> 8	20.5 µM	2	
CC(=O)[C@H]1CC[C@H]2[C@@H]3CC=C4C[C@@H](O)CC[C@]4(C)[C@H]3CC[C@]12C															Activity (A-375 [18]): inactive; Activity (OVCA3): inactive; Activity (MCF7 [19]): inactive; Activity (WiDr [20]): inactive; Activity (MDA-MB-468 [21]): inactive; Activity (NCI-H460 [22]): inactive; Activity (MDA-MB-468 [23]): inactive; Activity (Daoy [24]): inactive
